{"source": "ChEMBL document CHEMBL1122878", "about": "“New antihistaminic N-heterocyclic 4-piperidinamines. 3. Synthesis and antihistaminic activity of N-(4-piperidinyl)-3H-imidazo[4,5-b]pyridin-2-amines” (1985)", "format_in_all_cases": "functional", "key": {"Rattus norvegicus [1]": {"system": "Rattus norvegicus", "test": "In vivo antihistaminic activity after 1 hour of subcutaneous administration using 48/80 lethality test in rat.", "conditions": "sc", "procedure,_shortened": "(§1)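 Male inbred Wistar rats, 230–270 g, starved overnight, housed at 21 ± 1 °C and 65 ± 5% RH. Protection was survival at 4 h. ED50 by Finney from five rats per dose, at least three doses in a geometric series 0.0025–40 mg/kg.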"}, "Rattus norvegicus [2]": {"system": "Rattus norvegicus", "test": "In vivo antihistaminic activity after 2 hours of oral administration using 48/80 lethality test in rat.", "procedure,_shortened": "as §1"}, "Cavia porcellus [3]": {"system": "Cavia porcellus", "test": "In vivo antihistaminic activity after 24 hr of oral administration using histamine lethality test in guinea pig", "procedure,_shortened": "(§2)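 Male albino guinea pigs, 280–360 g. Compound given orally in twofold dose increments 3, 24, 48 or 96 h before an iv challenge with histamine dihydrochloride at 1.25 mg/kg. Protection was survival at 1 h. PD50 with confidence limits by Finney, using 4–6 animals per dose and time point, at least three doses from a geometric series 0.0025–5.0 mg/kg.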"}, "Cavia porcellus [4]": {"system": "Cavia porcellus", "test": "In vivo antihistaminic activity after 96 hr of oral administration using histamine lethality test in guinea pig", "procedure,_shortened": "as §2"}, "Cavia porcellus [5]": {"system": "Cavia porcellus", "test": "In vivo antihistaminic activity after 48 hr of oral administration using histamine lethality test in guinea pig", "procedure,_shortened": "as §2"}, "Cavia porcellus [6]": {"system": "Cavia porcellus", "test": "In vivo antihistaminic activity after 3 hr of oral administration using histamine lethality test in guinea pig", "procedure,_shortened": "as §2"}, "Cavia porcellus [7]": {"system": "Cavia porcellus", "test": "In vivo antihistaminic activity after 3 hr of oral administration using histamine lethality test in guinea pig.", "procedure,_shortened": "as §2"}, "Cavia porcellus [8]": {"system": "Cavia porcellus", "test": "In vivo antihistaminic activity after 48 hr of oral administration using histamine lethality test in guinea pig.", "procedure,_shortened": "as §2"}, "Cavia porcellus [9]": {"system": "Cavia porcellus", "test": "In vivo antihistaminic activity after 24 hr of oral administration using histamine lethality test in guinea pig.", "procedure,_shortened": "as §2"}}}
{"smiles": "Fc1ccc(Cn2c(NC3CCN(CCc4cccs4)CC3)nc3cccnc32)cc1", "values": [{"measurement": "ED50", "setting": "Rattus norvegicus [1]", "value": 0.16, "unit": "mg/kg"}, {"measurement": "ED50", "setting": "Rattus norvegicus [2]", "value": "> 2.5", "unit": "mg/kg"}]}
{"smiles": "c1ccc(Cn2c(NC3CCN(CCC(c4ccccc4)c4ccccc4)CC3)nc3cccnc32)cc1", "values": [{"measurement": "ED50", "setting": "Rattus norvegicus [1]", "value": "> 2.5", "unit": "mg/kg"}]}
{"smiles": "Cc1cccc(C)c1NC(=O)CN1CCC(Nc2nc3cccnc3n2Cc2ccccc2)CC1", "values": [{"measurement": "ED50", "setting": "Rattus norvegicus [1]", "value": "> 2.5", "unit": "mg/kg"}]}
{"smiles": "c1ccc(CCN2CCC(Nc3nc4cccnc4n3Cc3ccccc3)CC2)cc1", "values": [{"measurement": "ED50", "setting": "Rattus norvegicus [1]", "value": 0.08, "unit": "mg/kg"}, {"measurement": "ED50", "setting": "Rattus norvegicus [2]", "value": "> 2.5", "unit": "mg/kg"}]}
{"smiles": "CCCCN1CCC(Nc2nc3cccnc3n2Cc2ccccc2)CC1", "values": [{"measurement": "ED50", "setting": "Rattus norvegicus [1]", "value": 0.16, "unit": "mg/kg"}, {"measurement": "ED50", "setting": "Rattus norvegicus [2]", "value": "> 2.5", "unit": "mg/kg"}]}
{"smiles": "COc1ccc(CCN2CCC(Nc3nc4ccccc4n3Cc3ccc(F)cc3)CC2)cc1", "note": "[ASTEMIZOLE]", "values": [{"measurement": "ED50", "setting": "Rattus norvegicus [1]", "value": 0.11, "unit": "mg/kg"}, {"measurement": "ED50", "setting": "Rattus norvegicus [2]", "value": 0.11, "unit": "mg/kg"}, {"measurement": "ED50", "setting": "Cavia porcellus [3]", "value": 0.07, "unit": "mg/kg"}, {"measurement": "ED50", "setting": "Cavia porcellus [4]", "value": 0.19, "unit": "mg/kg"}, {"measurement": "ED50", "setting": "Cavia porcellus [5]", "value": 0.04, "unit": "mg/kg"}, {"measurement": "ED50", "setting": "Cavia porcellus [6]", "value": 0.33, "unit": "mg/kg"}]}
{"smiles": "OC(COc1ccccc1)CN1CCC(Nc2nc3cccnc3n2Cc2ccccc2)CC1", "note": "(stereo not drawn)", "values": [{"measurement": "ED50", "setting": "Rattus norvegicus [1]", "value": 0.16, "unit": "mg/kg"}, {"measurement": "ED50", "setting": "Rattus norvegicus [2]", "value": 0.63, "unit": "mg/kg"}]}
{"smiles": "Fc1ccc(Cn2c(NC3CCN(C/C=C/c4ccccc4)CC3)nc3cccnc32)cc1", "values": [{"measurement": "ED50", "setting": "Rattus norvegicus [1]", "value": 1.25, "unit": "mg/kg"}, {"measurement": "ED50", "setting": "Rattus norvegicus [2]", "value": "> 2.5", "unit": "mg/kg"}]}
{"smiles": "CN(C)C(=O)C(CCN1CCC(Nc2nc3cccnc3n2Cc2ccccc2)CC1)(c1ccccc1)c1ccccc1", "values": [{"measurement": "ED50", "setting": "Rattus norvegicus [1]", "value": "> 2.5", "unit": "mg/kg"}]}
{"smiles": "CN1CCC(Nc2nc3cccnc3n2Cc2ccc(F)cc2)CC1", "values": [{"measurement": "ED50", "setting": "Rattus norvegicus [1]", "value": 0.08, "unit": "mg/kg"}, {"measurement": "ED50", "setting": "Rattus norvegicus [2]", "value": "> 2.5", "unit": "mg/kg"}]}
{"smiles": "O=C(NCCN1CCC(Nc2nc3cccnc3n2Cc2ccccc2)CC1)c1ccc(F)cc1", "values": [{"measurement": "ED50", "setting": "Rattus norvegicus [1]", "value": 0.08, "unit": "mg/kg"}, {"measurement": "ED50", "setting": "Rattus norvegicus [2]", "value": 1.25, "unit": "mg/kg"}]}
{"smiles": "O=C(CCCN1CCC(Nc2nc3cccnc3n2Cc2ccc(F)cc2)CC1)c1ccc(F)cc1", "values": [{"measurement": "ED50", "setting": "Rattus norvegicus [1]", "value": 0.04, "unit": "mg/kg"}, {"measurement": "ED50", "setting": "Rattus norvegicus [2]", "value": 1.25, "unit": "mg/kg"}]}
{"smiles": "Fc1ccc(Cn2c(NC3CCN(CCc4ccccc4)CC3)nc3cccnc32)cc1", "values": [{"measurement": "ED50", "setting": "Rattus norvegicus [1]", "value": 0.31, "unit": "mg/kg"}, {"measurement": "ED50", "setting": "Rattus norvegicus [2]", "value": "> 2.5", "unit": "mg/kg"}]}
{"smiles": "Fc1ccc(Cn2c(NC3CCN(CCCOc4ccccc4)CC3)nc3cccnc32)cc1", "values": [{"measurement": "ED50", "setting": "Rattus norvegicus [1]", "value": 0.31, "unit": "mg/kg"}, {"measurement": "ED50", "setting": "Rattus norvegicus [2]", "value": 0.31, "unit": "mg/kg"}]}
{"smiles": "Fc1ccc(OCCCN2CCC(Nc3nc4cccnc4n3Cc3ccccc3)CC2)cc1", "values": [{"measurement": "ED50", "setting": "Rattus norvegicus [1]", "value": 1.25, "unit": "mg/kg"}, {"measurement": "ED50", "setting": "Rattus norvegicus [2]", "value": 1.25, "unit": "mg/kg"}]}
{"smiles": "Fc1ccc(Cn2c(NC3CCN(CCc4ccccn4)CC3)nc3cccnc32)cc1", "values": [{"measurement": "ED50", "setting": "Rattus norvegicus [1]", "value": 0.04, "unit": "mg/kg"}, {"measurement": "ED50", "setting": "Rattus norvegicus [2]", "value": 0.31, "unit": "mg/kg"}]}
{"smiles": "c1ccc(Cn2c(NC3CCN(CCOc4ccccc4)CC3)nc3cccnc32)cc1", "values": [{"measurement": "ED50", "setting": "Rattus norvegicus [1]", "value": 0.31, "unit": "mg/kg"}, {"measurement": "ED50", "setting": "Rattus norvegicus [2]", "value": 1.25, "unit": "mg/kg"}]}
{"smiles": "CCn1nnn(CCN2CCC(Nc3nc4cccnc4n3Cc3ccc(F)cc3)CC2)c1=O", "values": [{"measurement": "ED50", "setting": "Rattus norvegicus [1]", "value": 0.31, "unit": "mg/kg"}, {"measurement": "ED50", "setting": "Rattus norvegicus [2]", "value": "> 2.5", "unit": "mg/kg"}]}
{"smiles": "CN1CCC(Nc2nc3cccnc3n2Cc2ccccc2)CC1", "values": [{"measurement": "ED50", "setting": "Rattus norvegicus [1]", "value": 0.08, "unit": "mg/kg"}, {"measurement": "ED50", "setting": "Rattus norvegicus [2]", "value": "> 2.5", "unit": "mg/kg"}]}
{"smiles": "c1ccc(Cn2c(NC3CCN(C4CCCCC4)CC3)nc3cccnc32)cc1", "values": [{"measurement": "ED50", "setting": "Rattus norvegicus [1]", "value": 0.63, "unit": "mg/kg"}, {"measurement": "ED50", "setting": "Rattus norvegicus [2]", "value": "> 2.5", "unit": "mg/kg"}]}
{"smiles": "c1ccc(Cn2c(NC3CCN(CC4COc5ccccc5O4)CC3)nc3cccnc32)cc1", "note": "(stereo not drawn)", "values": [{"measurement": "ED50", "setting": "Rattus norvegicus [1]", "value": 0.63, "unit": "mg/kg"}, {"measurement": "ED50", "setting": "Rattus norvegicus [2]", "value": "> 2.5", "unit": "mg/kg"}]}
{"smiles": "C(=C\\c1ccccc1)/CN1CCC(Nc2nc3cccnc3n2Cc2ccccc2)CC1", "values": [{"measurement": "ED50", "setting": "Rattus norvegicus [1]", "value": 1.25, "unit": "mg/kg"}, {"measurement": "ED50", "setting": "Rattus norvegicus [2]", "value": 1.25, "unit": "mg/kg"}]}
{"smiles": "Oc1nc2ccccc2n1CCCN1CCC(Nc2nc3cccnc3n2Cc2ccc(F)cc2)CC1", "values": [{"measurement": "ED50", "setting": "Rattus norvegicus [1]", "value": 0.63, "unit": "mg/kg"}, {"measurement": "ED50", "setting": "Rattus norvegicus [2]", "value": 2.5, "unit": "mg/kg"}]}
{"smiles": "c1ccc(Cn2c(NC3CCN(CCN4CCOCC4)CC3)nc3cccnc32)cc1", "values": [{"measurement": "ED50", "setting": "Rattus norvegicus [1]", "value": 0.63, "unit": "mg/kg"}, {"measurement": "ED50", "setting": "Rattus norvegicus [2]", "value": 2.5, "unit": "mg/kg"}]}
{"smiles": "Fc1ccc(Cn2c(NC3CCN(CCCC(c4ccc(F)cc4)c4ccc(F)cc4)CC3)nc3cccnc32)cc1", "values": [{"measurement": "ED50", "setting": "Rattus norvegicus [1]", "value": "> 2.5", "unit": "mg/kg"}]}
{"smiles": "O=C(CCCN1CCC(Nc2nc3cccnc3n2Cc2ccccc2)CC1)c1ccc(F)cc1", "values": [{"measurement": "ED50", "setting": "Rattus norvegicus [1]", "value": 0.31, "unit": "mg/kg"}, {"measurement": "ED50", "setting": "Rattus norvegicus [2]", "value": 1.25, "unit": "mg/kg"}]}
{"smiles": "C=CCN1CCC(Nc2nc3cccnc3n2Cc2ccccc2)CC1", "values": [{"measurement": "ED50", "setting": "Rattus norvegicus [1]", "value": 0.31, "unit": "mg/kg"}, {"measurement": "ED50", "setting": "Rattus norvegicus [2]", "value": "> 2.5", "unit": "mg/kg"}]}
{"smiles": "CC(C)N1CCC(Nc2nc3cccnc3n2Cc2ccccc2)CC1", "values": [{"measurement": "ED50", "setting": "Rattus norvegicus [1]", "value": 0.63, "unit": "mg/kg"}, {"measurement": "ED50", "setting": "Rattus norvegicus [2]", "value": "> 2.5", "unit": "mg/kg"}]}
{"smiles": "COc1ccc(CCN2CCC(Nc3nc4cccnc4n3Cc3ccccc3)CC2)cc1", "values": [{"measurement": "ED50", "setting": "Rattus norvegicus [1]", "value": 0.16, "unit": "mg/kg"}, {"measurement": "ED50", "setting": "Rattus norvegicus [2]", "value": 0.31, "unit": "mg/kg"}]}
{"smiles": "COc1ccc(CCN2CCC(Nc3nc4cccnc4n3Cc3ccc(F)cc3)CC2)cc1", "values": [{"measurement": "ED50", "setting": "Rattus norvegicus [1]", "value": 0.31, "unit": "mg/kg"}, {"measurement": "ED50", "setting": "Cavia porcellus [7]", "value": 0.16, "unit": "mg/kg"}, {"measurement": "ED50", "setting": "Rattus norvegicus [2]", "value": 0.16, "unit": "mg/kg"}, {"measurement": "ED50", "setting": "Cavia porcellus [8]", "value": 0.25, "unit": "mg/kg"}, {"measurement": "ED50", "setting": "Cavia porcellus [9]", "value": 0.12, "unit": "mg/kg"}]}
